Experiments:
[1] = molecular target: T1, Adenosine receptor A1 (Homo sapiens) (UniProt P30542); assay: Displacement of [3H]R-PIA from human adenosine A1 receptor expressed in CHO cells at 10 uM; format: cell-based
T1 sequence (whole entry): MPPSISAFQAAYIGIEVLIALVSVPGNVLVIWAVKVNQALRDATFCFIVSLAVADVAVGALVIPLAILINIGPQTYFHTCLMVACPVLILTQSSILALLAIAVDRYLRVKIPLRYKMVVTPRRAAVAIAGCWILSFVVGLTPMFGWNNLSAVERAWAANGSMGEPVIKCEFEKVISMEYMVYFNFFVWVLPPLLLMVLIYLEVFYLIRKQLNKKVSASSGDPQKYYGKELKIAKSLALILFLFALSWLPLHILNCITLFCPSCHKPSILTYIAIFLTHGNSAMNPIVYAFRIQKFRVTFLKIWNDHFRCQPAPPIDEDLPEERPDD
How it was run: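 Single-point test at 10 μM on membranes of CHO cells stably expressing human A1 receptor, read as percent inhibition of [3H]R-PIA agonist binding. Nonspecific binding was defined with 10 μM NECA.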

Adenosine receptor A2a [2] = molecular target: T2, Adenosine receptor A2a (Homo sapiens, UniProt P29274); assay: Displacement of [3H]2-[p-(2-carboxyethyl)phenyl-ethylamino]-5'-N-ethylcarboxamidoadenosine from human adenosine A2a receptor expressed in HEK293 cells; format: cell-based
Target sequence in this assay (P29274 whole entry): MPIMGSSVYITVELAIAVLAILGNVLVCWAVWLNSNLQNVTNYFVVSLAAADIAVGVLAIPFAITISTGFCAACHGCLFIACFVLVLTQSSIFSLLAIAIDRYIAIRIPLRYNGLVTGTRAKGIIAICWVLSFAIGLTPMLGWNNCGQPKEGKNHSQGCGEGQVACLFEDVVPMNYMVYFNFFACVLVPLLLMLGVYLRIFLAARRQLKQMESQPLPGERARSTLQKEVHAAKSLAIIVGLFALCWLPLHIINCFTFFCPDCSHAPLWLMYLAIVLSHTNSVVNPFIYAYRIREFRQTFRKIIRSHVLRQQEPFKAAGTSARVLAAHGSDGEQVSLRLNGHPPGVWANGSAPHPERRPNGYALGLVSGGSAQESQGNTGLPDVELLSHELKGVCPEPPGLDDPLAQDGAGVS

Adenosine receptor A3 = molecular target: T3, Adenosine receptor A3 (Homo sapiens, UniProt P0DMS8); assay: Displacement of [125I]I-AB-MECA from human adenosine A3 receptor expressed in CHO cells; format: cell-based
T3 sequence (P0DMS8 whole entry): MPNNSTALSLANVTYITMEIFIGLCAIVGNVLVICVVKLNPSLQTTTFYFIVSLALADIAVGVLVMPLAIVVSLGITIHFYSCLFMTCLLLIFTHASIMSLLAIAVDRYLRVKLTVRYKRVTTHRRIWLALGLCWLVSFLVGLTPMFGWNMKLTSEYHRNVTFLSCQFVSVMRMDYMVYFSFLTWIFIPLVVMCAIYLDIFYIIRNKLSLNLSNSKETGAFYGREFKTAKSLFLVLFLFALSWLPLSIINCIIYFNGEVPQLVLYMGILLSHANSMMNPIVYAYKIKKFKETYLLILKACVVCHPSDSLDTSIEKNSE

Adenosine receptor A2a [3] = molecular target: T2, Adenosine receptor A2a; assay: Displacement of [3H]4-[2-[7-amino-2-(2-furyl)-1,2,4-triazolo[1,5-a][1,3,5]triazin-5-yl-amino]ethylphenol from human adenosine A2a receptor K150A mutant expressed in COS-7 cells assessed as radioligand Bmax per mg of protein compound preincubated for 30 mins
Target sequence in this assay (P29274 whole entry, looked up): as the sequence (P29274 whole entry) above

Adenosine receptor A2a [4] = molecular target: T2, Adenosine receptor A2a; assay: Displacement of [3H]2-[p-(2-carboxyethyl)phenyl-ethylamino]-5'-N-ethylcarboxamidoadenosine from human adenosine A2a receptor expressed in HEK293 cells assessed as radioligand binding at 1 uM preincubated for 30 mins; format: cell-based
How it was run: (§1)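 Membranes of HEK293 cells stably expressing human A2A receptor were preincubated with compound (1 μM, 30 min). Membranes were then washed by repeated centrifugation cycles. Residual specific binding was measured with agonist [3H]CGS21680 (10 nM) or antagonist [3H]7 (1.0 nM) and expressed as percent binding remaining.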
Target sequence in this assay (P29274 whole entry): as the sequence (P29274 whole entry) above

Adenosine receptor A1 = molecular target: T4, Adenosine receptor A1 (Homo sapiens, UniProt P30542); assay: Displacement of [3H]R-PIA from human adenosine A1 receptor expressed in CHO cells; format: cell-based
T4 sequence (P30542 whole entry): T1 sequence (whole entry)

Adenosine receptor A2a [5] = molecular target: T2, Adenosine receptor A2a; assay: Displacement of [3H]4-[2-[7-amino-2-(2-furyl)-1,2,4-triazolo[1,5-a][1,3,5]triazin-5-yl-amino]ethylphenol from human adenosine A2a receptor K153A mutant expressed in COS-7 cells assessed as radioligand Bmax per mg of protein compound preincubated for 30 mins
Target sequence in this assay (P29274 whole entry, looked up): as the sequence (P29274 whole entry) above

Adenosine receptor A2a [6] = molecular target: T2, Adenosine receptor A2a; assay: Displacement of [3H]4-[2-[7-amino-2-(2-furyl)-1,2,4-triazolo[1,5-a][1,3,5]triazin-5-yl-amino]ethylphenol from human adenosine A2a receptor expressed in HEK293 cells assessed as radioligand binding at 1 uM preincubated for 30 mins; format: cell-based; how it was run: as §1
Target sequence in this assay (P29274 whole entry): as the sequence (P29274 whole entry) above

Homo sapiens [7] = species on record: Homo sapiens; assay: Selectivity ratio of Ki for human adenosine A3 receptor to Ki for human adenosine A2A receptor
Adenosine receptor A2a [8] = molecular target: T2, Adenosine receptor A2a; assay: Displacement of [3H]4-[2-[7-amino-2-(2-furyl)-1,2,4-triazolo[1,5-a][1,3,5]triazin-5-yl-amino]ethylphenol from wild type human adenosine A2a receptor expressed in COS-7 cells assessed as radioligand Kd compound preincubated for 30 mins
Target sequence in this assay (P29274 whole entry): as the sequence (P29274 whole entry) above

Adenosine receptor A2a [9] = molecular target: T2, Adenosine receptor A2a; assay: Agonist activity at human adenosine A2a receptor expressed in CHO cells assessed as stimulation of cAMP formation after 24 hrs; format: functional, cell-based
Target sequence in this assay (P29274 whole entry): as the sequence (P29274 whole entry) above

Homo sapiens [10] = species on record: Homo sapiens; assay: Selectivity ratio of Ki for human adenosine A1 receptor to Ki for human adenosine A2A receptor

Structure (SMILES) | inhibition [1] | Ki (Adenosine receptor A2a [2]) | Ki (Adenosine receptor A3) | Bmax (Adenosine receptor A2a [3]) | Activity (Adenosine receptor A2a [4]) | Ki (Adenosine receptor A1) | Bmax (Adenosine receptor A2a [5]) | Activity (Adenosine receptor A2a [6]) | Ratio Ki (Homo sapiens [7]) | Kd (Adenosine receptor A2a [8]) | EC50 (Adenosine receptor A2a [9]) | Ratio Ki (Homo sapiens [10])
CCNC(=O)[C@H]1O[C@@H](n2cnc3c(N)nc(NCCc4ccc(CCC(=O)Nc5ccc(OC(=O)CCCC[C@@H]6SC[C@@H]7NC(=O)N[C@@H]76)c([N+](=O)[O-])c5)cc4)nc32)[C@H](O)[C@@H]1O | 37% | 3280 nM | 1960 nM |  |  |  |  |  |  |  |  | 
CCNC(=O)[C@H]1O[C@@H](n2cnc3c(N)nc(NCCc4ccc(CCC(=O)Nc5ccc(OC(C)=O)c([N+](=O)[O-])c5)cc4)nc32)[C@H](O)[C@@H]1O |  | 23 nM | 207 nM | 0.2 pmol | 19% | 500 nM | 1.65 pmol | 11% | 9 | 2.24 nM | 2.12 nM | 22
CCNC(=O)[C@H]1O[C@@H](n2cnc3c(N)nc(NCCc4ccc(CCC(=O)Nc5ccc(O)c([N+](=O)[O-])c5)cc4)nc32)[C@H](O)[C@@H]1O |  | 267 nM | 171 nM |  |  | 1890 nM |  |  |  |  |  | 
CCNC(=O)[C@H]1O[C@@H](n2cnc3c(N)nc(NCCc4ccc(CCC(=O)Nc5ccc(OC(=O)CCCCN=[N+]=[N-])c([N+](=O)[O-])c5)cc4)nc32)[C@H](O)[C@@H]1O | 30% | 4360 nM | 1810 nM |  |  |  |  |  |  |  |  | 

Source: ChEMBL document CHEMBL3352600, “Structure-Based Design of Reactive Nucleosides for Site-Specific Modification of the A2A Adenosine Receptor” (ACS Med Chem Lett, 2014)
